Results published in PMC10494472 (Saudi Pharmaceutical Journal : SPJ, 2023).

Columns and labels:
Type in all cases: biochemical
FAS from chicken liver = FAS from chicken liver (Gallus gallus, UniProt P12276); experiment: FAS inhibition assay
Method in brief: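 Chicken liver FAS (10 µg) with test compound (10–200 µg/mL) in 100 mM potassium phosphate buffer containing 1 mM dithiothreitol, 1 mM EDTA, 10 µM malonyl-CoA, 3 µM acetyl-CoA and 35 µM NADPH. Activity was followed at 37 °C as the change in NADPH absorbance at 340 nm. The blank omitted the enzyme.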

α-glucosidase (maltase) = α-glucosidase (maltase) (Saccharomyces cerevisiae, UniProt P53341); experiment: α-glucosidase inhibition assay
XO = XO (Bos taurus, UniProt P80457); experiment: XO inhibition assay
Chain of XO (P80457 whole entry): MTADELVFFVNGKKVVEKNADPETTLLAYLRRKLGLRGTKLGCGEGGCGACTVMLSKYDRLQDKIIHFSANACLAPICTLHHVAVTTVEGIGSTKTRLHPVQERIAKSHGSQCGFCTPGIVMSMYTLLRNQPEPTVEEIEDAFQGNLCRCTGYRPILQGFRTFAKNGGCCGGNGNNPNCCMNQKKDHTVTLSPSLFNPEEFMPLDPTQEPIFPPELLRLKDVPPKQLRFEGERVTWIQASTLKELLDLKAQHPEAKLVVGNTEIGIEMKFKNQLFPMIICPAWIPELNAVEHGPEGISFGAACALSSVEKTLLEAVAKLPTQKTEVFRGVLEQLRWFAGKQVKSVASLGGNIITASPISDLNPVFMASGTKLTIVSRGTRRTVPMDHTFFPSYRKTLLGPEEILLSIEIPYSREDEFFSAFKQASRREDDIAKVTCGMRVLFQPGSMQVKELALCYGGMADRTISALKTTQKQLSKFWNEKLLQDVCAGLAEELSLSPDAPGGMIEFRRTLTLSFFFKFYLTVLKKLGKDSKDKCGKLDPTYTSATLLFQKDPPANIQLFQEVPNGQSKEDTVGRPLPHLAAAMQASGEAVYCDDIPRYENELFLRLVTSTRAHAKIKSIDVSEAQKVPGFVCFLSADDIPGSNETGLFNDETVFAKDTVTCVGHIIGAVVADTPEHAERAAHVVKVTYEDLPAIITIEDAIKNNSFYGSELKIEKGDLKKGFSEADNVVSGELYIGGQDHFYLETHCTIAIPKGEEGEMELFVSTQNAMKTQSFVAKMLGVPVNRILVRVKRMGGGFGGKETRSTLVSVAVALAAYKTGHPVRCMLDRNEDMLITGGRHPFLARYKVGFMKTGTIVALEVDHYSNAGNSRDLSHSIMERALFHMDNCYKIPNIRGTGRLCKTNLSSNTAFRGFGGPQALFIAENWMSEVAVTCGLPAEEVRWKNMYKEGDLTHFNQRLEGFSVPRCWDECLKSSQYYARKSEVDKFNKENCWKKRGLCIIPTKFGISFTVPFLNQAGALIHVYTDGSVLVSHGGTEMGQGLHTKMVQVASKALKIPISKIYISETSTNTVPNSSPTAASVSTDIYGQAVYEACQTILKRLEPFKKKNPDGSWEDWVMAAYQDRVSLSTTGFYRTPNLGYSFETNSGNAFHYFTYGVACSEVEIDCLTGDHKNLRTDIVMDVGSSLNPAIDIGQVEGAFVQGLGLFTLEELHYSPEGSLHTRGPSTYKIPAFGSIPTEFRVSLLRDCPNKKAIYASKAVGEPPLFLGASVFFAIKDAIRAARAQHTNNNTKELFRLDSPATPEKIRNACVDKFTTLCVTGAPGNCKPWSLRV

Chain of FAS from chicken liver (P12276 whole entry): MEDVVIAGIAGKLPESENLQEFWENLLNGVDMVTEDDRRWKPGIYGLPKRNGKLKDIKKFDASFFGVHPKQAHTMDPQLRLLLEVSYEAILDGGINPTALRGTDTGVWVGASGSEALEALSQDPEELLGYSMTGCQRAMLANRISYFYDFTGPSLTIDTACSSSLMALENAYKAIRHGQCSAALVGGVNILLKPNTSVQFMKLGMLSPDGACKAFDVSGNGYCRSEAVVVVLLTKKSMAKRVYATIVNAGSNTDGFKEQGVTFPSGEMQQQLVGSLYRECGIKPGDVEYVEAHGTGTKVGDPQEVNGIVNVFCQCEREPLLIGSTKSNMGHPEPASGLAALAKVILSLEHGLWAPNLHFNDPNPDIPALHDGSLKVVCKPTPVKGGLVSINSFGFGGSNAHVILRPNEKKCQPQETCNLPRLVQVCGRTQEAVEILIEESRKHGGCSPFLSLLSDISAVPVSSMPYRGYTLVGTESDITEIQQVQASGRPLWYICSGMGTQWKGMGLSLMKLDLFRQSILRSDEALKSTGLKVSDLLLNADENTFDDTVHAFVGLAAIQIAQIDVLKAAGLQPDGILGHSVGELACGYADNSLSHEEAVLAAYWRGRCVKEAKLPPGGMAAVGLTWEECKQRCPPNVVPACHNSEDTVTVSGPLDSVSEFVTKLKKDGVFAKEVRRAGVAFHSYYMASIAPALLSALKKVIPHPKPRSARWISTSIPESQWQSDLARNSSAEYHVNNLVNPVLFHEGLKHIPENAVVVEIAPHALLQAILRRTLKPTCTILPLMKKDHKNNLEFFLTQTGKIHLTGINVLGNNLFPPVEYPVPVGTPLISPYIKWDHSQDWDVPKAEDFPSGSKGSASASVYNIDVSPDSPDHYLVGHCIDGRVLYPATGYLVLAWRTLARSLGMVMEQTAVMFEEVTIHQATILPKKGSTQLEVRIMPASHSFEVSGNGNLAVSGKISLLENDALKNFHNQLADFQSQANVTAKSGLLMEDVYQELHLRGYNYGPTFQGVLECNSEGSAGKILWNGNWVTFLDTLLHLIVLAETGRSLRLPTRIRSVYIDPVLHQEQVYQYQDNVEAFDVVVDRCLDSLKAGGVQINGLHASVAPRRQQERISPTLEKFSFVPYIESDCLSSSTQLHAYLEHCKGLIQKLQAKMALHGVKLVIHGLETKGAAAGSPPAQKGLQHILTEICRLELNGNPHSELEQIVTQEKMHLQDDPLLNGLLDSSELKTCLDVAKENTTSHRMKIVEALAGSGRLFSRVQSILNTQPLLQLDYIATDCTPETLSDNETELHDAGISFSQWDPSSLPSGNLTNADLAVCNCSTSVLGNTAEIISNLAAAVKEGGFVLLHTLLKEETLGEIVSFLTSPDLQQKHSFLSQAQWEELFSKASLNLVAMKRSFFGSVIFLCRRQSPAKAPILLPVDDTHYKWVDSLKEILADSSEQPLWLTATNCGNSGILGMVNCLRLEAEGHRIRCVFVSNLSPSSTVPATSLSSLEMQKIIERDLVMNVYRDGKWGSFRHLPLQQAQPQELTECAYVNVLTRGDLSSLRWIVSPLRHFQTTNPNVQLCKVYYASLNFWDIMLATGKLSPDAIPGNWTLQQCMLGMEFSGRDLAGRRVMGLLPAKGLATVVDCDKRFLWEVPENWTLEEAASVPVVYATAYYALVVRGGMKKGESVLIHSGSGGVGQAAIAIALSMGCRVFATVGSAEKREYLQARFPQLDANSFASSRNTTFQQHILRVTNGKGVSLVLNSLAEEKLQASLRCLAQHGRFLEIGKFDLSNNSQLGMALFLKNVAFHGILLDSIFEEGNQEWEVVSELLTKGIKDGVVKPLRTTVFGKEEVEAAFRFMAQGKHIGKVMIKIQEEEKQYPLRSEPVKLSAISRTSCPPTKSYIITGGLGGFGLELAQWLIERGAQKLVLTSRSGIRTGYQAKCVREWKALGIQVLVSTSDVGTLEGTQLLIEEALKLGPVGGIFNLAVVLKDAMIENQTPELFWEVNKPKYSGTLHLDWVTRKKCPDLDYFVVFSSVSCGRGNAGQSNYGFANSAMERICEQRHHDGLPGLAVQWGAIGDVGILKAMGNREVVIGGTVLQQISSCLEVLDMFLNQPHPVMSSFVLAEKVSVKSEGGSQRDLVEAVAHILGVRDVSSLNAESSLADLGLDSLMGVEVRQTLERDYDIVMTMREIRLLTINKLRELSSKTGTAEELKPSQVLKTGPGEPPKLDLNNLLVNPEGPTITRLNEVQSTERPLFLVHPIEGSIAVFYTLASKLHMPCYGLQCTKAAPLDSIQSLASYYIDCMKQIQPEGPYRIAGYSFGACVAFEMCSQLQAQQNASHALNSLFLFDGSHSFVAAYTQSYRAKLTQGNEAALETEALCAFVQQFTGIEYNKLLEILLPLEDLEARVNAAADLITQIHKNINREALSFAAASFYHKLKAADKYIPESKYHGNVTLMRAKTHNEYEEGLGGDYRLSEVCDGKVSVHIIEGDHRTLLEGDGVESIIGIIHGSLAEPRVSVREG
Chain of α-glucosidase (maltase) (P53341 whole entry): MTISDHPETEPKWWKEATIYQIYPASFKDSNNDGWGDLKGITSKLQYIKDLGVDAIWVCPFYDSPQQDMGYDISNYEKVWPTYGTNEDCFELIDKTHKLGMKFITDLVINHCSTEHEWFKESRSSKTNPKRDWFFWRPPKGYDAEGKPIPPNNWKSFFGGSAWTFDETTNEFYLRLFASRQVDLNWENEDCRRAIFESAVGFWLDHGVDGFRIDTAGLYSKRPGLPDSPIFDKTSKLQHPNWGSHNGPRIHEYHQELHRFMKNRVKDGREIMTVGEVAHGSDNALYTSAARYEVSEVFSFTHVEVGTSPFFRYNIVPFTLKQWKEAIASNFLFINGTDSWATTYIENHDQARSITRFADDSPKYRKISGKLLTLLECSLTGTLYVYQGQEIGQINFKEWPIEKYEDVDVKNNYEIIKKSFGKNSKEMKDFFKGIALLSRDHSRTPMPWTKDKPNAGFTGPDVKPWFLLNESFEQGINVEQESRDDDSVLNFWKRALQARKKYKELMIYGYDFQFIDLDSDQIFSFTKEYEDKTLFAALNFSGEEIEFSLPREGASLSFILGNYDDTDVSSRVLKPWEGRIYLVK

IC50 (FAS from chicken liver) [µM]	IC50 (α-glucosidase (maltase)) [µM]	IC50 (XO) [µM]	Structure (SMILES)
75	92.8	–	O=c1cc(-c2ccc(O)c(-c3c(O)cc(O)c4c(=O)cc(-c5ccc(O)cc5)oc34)c2)oc2cc(O)cc(O)c12 [Compound 4, amentoflavone]
98.3	101	109	C=C(C)[C@@H]1CC[C@]2(C)CC[C@]3(C)[C@H](CC[C@@H]4[C@@]5(C)CC[C@H](O)C(C)(C)[C@@H]5CC[C@]43C)[C@@H]12 [Compound 1, lupeol]
63.2	88	69.9	C=C(C)[C@@H]1CC[C@]2(CO)CC[C@]3(C)[C@H](CC[C@@H]4[C@@]5(C)CC[C@H](O)C(C)(C)[C@@H]5CC[C@]43C)[C@@H]12 [Compound 2, betulin]
43.6	–	–	COc1ccc(-c2cc(=O)c3c(O)cc(O)c(-c4cc(-c5cc(=O)c6c(O)cc(O)cc6o5)ccc4O)c3o2)cc1 [Compound 3, podocarpusflavone A]
